Experimental data of several laboratories.
Each line is one published result; the experiments were not run side by side.
Organism: Plasmodium falciparum
Effect on: parasite growth

Structure (SMILES)	assay	system	conditions	IC50
COC1=CC(c2cccn2C)=NC1=Cc1ccc(CCCCCCCCCC(C)O)[nH]1 (stereo not drawn)		7G8	drug-resistant strain, blood stage	1000 nM
CCN(CC)CCCC(C)Nc1ccnc2cc(Cl)ccc12 (stereo not drawn)		D6	blood stage	0.02 µg/mL
COC1=CC(c2ccco2)=NC1=Cc1ccc(CCCCCCCCCC(C)O)[nH]1 (stereo not drawn)		DD2	drug-resistant strain, blood stage	> 2500 nM
CCN(CC)CCCC(C)Nc1ccnc2cc(Cl)ccc12 (stereo not drawn)	SYBR Green	W2	drug-resistant strain, blood stage	383 nM
FC(F)(F)c1ccc2c(c1)nc(N1CCNCC1)n2Cc1ccccc1		K1	drug-resistant strain, blood stage	415 nM
COC1=CC(c2ccc[nH]2)=NC1=Cc1ccc(CCCCCCCCCCCO)[nH]1		7G8	drug-resistant strain, blood stage	93 nM
CC(C)(C)C(O)C(Oc1ccc(-c2ccccc2)cc1)n1cncn1 (stereo not drawn)	SYBR Green		blood stage	8690 nM
NC1CCN(c2nc3cc(Cl)ccc3n2Cc2ccccc2)CC1		K1	drug-resistant strain, blood stage	14 nM
CCN(CC)CCCC(C)Nc1ccnc2cc(Cl)ccc12 (stereo not drawn)	ELISA	DD2	drug-resistant strain, blood stage	262 nM
COC1=CC(c2ccc[nH]2)=NC1=Cc1ccc(CCCCCCCCCCO)[nH]1		7G8	drug-resistant strain, blood stage	168 nM
CCN(CC)CCCC(C)Nc1ccnc2cc(Cl)ccc12 (stereo not drawn)		W2	drug-resistant strain, blood stage	0.15 µg/mL
Clc1ccc2c(nc(N3CCNCC3)n2Cc2ccccc2)c1Cl		K1	drug-resistant strain, blood stage	32 nM
CCN(CC)CCCC(C)Nc1ccnc2cc(Cl)ccc12 (stereo not drawn)		7G8	drug-resistant strain, blood stage	63 nM
CCN(CC)CCCC(C)Nc1ccnc2cc(Cl)ccc12 (stereo not drawn)		W2	72 h, drug-resistant strain	360 nM
CC1=C(C)C(c2ccc[nH]2)=NC1=Cc1ccc(CCCCCCCCCC(C)O)[nH]1 (stereo not drawn)		7G8	drug-resistant strain, blood stage	627 nM
CCCCCCCCCCOc1cc2c(O)c(C(=O)OCC)cnc2cc1OCC	SYBR Green	3D7	blood stage	< 5.7 nM
CCN(CC)CCCC(C)Nc1ccnc2cc(Cl)ccc12 (stereo not drawn)		K1	drug-resistant strain, blood stage	280 nM
COC1=CC(c2ccc[nH]2)=NC1=Cc1ccc(CCCCCCCCCCCCO)[nH]1		DD2	drug-resistant strain, blood stage	23 nM
Clc1ccc2c(N3CCN(CCCN4CCN(c5ccnc6cc(Cl)ccc56)CC4)CC3)ccnc2c1		3D7	blood stage	4.4 nM
Clc1ccc2c(c1)nc(NCCNCc1ccccc1)n2Cc1ccccc1		K1	drug-resistant strain, blood stage	212 nM
OC(c1cc(C(F)(F)F)nc2c(C(F)(F)F)cccc12)C1CCCCN1 (stereo not drawn)			blood stage	37.2 nM
CCN(CC)CCCC(C)Nc1ccnc2cc(Cl)ccc12 (stereo not drawn)		W2	drug-resistant strain	310 nM
CCc1ccc(C2=NC(=Cc3ccc(CCCCCCCCCC(C)O)[nH]3)C(OC)=C2)[nH]1 (stereo not drawn)		7G8	drug-resistant strain, blood stage	24 nM
CCN(CC)CCCC(C)Nc1ccnc2cc(Cl)ccc12 (stereo not drawn)		3D7	blood stage	11 nM
